Test results taken from ChEMBL document CHEMBL5705892, “MK-2206, an allosteric Akt inhibitor, enhances antitumor efficacy by standard chemotherapeutic agents or molecular targeted drugs in vitro and in vivo” (Mol Cancer Ther, 2010).
Active and inactive are the calls of the source. The calls are words filed in the database; no cut-off is given here.

Key:
NCI-H23 [1] = test: Synergistic antiproliferative activity against human NCI-H23 cells assessed as combination index at ED90 measured after 72 hrs in presence of erlotinib by celltiter-glo assay; type: functional
[2] = biological target: RAC-alpha serine/threonine-protein kinase (Homo sapiens) (UniProt P31749); test: Inhibition of AKT in human HCC827 cells assessed as reduction in AKT phosphorylation at S473 residue at 5 umol/L measured after 5 hrs by Western blot analysis; type: cell-based; conditions: dose 5.0 µmol/L
[3] = biological target: RAC-alpha serine/threonine-protein kinase (Homo sapiens) (UniProt P31749); test: Inhibition of AKT in human A-431 cells assessed as reduction in AKT phosphorylation at S473 residue at 5 umol/L measured after 5 hrs in presence of erlotinib by Western blot analysis; type: cell-based; conditions: dose 5.0 µmol/L
Outline: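 Cells were lysed in Tris-HCl pH 7.5, 150 mM NaCl, 1% Triton X-100 with protease and phosphatase inhibitors. Lysates were run on SDS-PAGE, transferred to nitrocellulose and probed with phospho-specific antibodies.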

NCI-H358 = test: Synergistic antiproliferative activity against human NCI-H358 cells assessed as combination index at ED90 measured after 72 hrs in presence of erlotinib by celltiter-glo assay; type: functional
NCI-H460 [4] = test: Synergistic antiproliferative activity against human NCI-H460 cells assessed as combination index at ED90 measured after 72 hrs in presence of carboplatin by celltiter-glo assay; type: functional
HCC1954 = test: Synergistic antiproliferative activity against human HCC1954 cells assessed as combination index at ED90 treated 24 hrs prior to lapatinib and measured after 72 hrs by celltiter-glo assay; type: functional; conditions: time 96 hrs
NCI-N87 = test: Synergistic antiproliferative activity against human NCI-N87 cells assessed as combination index at ED75 treated 24 hrs prior to lapatinib and measured after 72 hrs by celltiter-glo assay; type: functional; conditions: time 96 hrs
NCI-H292 [5] = test: Synergistic antiproliferative activity against human NCI-H292 cells assessed as combination index at ED50 measured after 72 hrs in presence of erlotinib by celltiter-glo assay; type: functional
BT-20 [6] = test: Synergistic antiproliferative activity against human BT-20 cells assessed as combination index at ED50 measured after 72 hrs in presence of docetaxel by celltiter-glo assay; type: functional
Outline: (§1)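 Cells grown in RPMI 1640 with 10% heat-inactivated FBS at 37°C, 5% CO₂. Seeded at 2 to 3 × 10³ per well; drugs added 24 h later. […] Viability read as cellular ATP by CellTiter-Glo. CI calculated by Chou–Talalay from median-effect plots at ED50, ED75 and ED90.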

NCI-H441 [7] = test: Synergistic antiproliferative activity against human NCI-H441 cells assessed as combination index at ED25 to ED90 measured after 72 hrs in presence of carboplatin by celltiter-glo assay; type: functional
SK-OV-3 [8] = test: Antiproliferative activity against human SK-OV-3 cells assessed as reduction in cell proliferation measured after 72 hrs by celltiter-glo assay; type: functional, cell-based; conditions: SK-OV-3, 72 h
Outline: (§2)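 Cells in RPMI 1640 with 10% heat-inactivated FBS at 37°C and 5% CO₂ were seeded at 2 to 3 × 10³ per well. […] Growth was read as cellular ATP by CellTiter-Glo.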

NCI-H292 [9] = test: Antitumor activity against human NCI-H292 cells xenografted in CD-1 mouse assessed as tumor growth suppression at 360 mg/kg, po administered once a week for 2 weeks starting 2 hrs post-erlotinib treatment and measured twice a week during compound dosing by caliper method; type: functional, organism-based
Outline: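 Female CD1-nude mice carried s.c. NCI-H292 cells in Matrigel/PBS and were randomized at 0.2 cm³, n = 5. […] MK-2206 (30% Captisol) was given 2 h later at 120 mg/kg po on days 0, 2, 4, 7, 9, 11, or at 360 mg/kg on days 0 and 7. Control received vehicle. Caliper volume twice weekly.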

MDA-MB-468 [10] = test: Synergistic antiproliferative activity against human MDA-MB-468 cells assessed as combination index at ED50 measured after 96 hrs in presence of lapatinib by celltiter-glo assay; type: functional
NCI-H23 [11] = test: Antiproliferative activity against human NCI-H23 cells assessed as reduction in cell proliferation measured after 72 hrs by celltiter-glo assay; type: functional, cell-based; conditions: NCI-H23, 72 h; outline: as §2
[12] = Toxicity in human HCC70 cells xenografted CB17/icr SCID mouse at 120 mg/kg, po administered 3 times per week for 3 weeks starting 2 hrs post-lapatinib treatment and measured during compound dosing; type: organism-based; conditions: in vivo, 504 h
Outline: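 HCC70 cells in 50% Matrigel/PBS injected s.c. into flank of female C.B-17/ICR-scid mice; dosing began after 3 wk, groups randomized at mean tumour 0.2 cm³ (n = 5). Lapatinib 100 mg/kg p.o. in distilled water, 5 d/wk for 3 wk; MK-2206 in 30% Captisol p.o. 3×/wk for 3 wk, given 2 h after lapatinib. Body weight and physical signs monitored throughout.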

BT-474 = test: Synergistic antiproliferative activity against docetaxel pretreated human BT-474 cells assessed as combination index at ED50 measured after 72 hrs by celltiter-glo assay; type: functional
HCC70 [13] = test: Antitumor activity against human HCC70 cells xenografted in CB17/icr SCID mouse assessed as reduction in tumor volume at 120 mg/kg, po administered 3 times per week for 3 weeks and measured twice a week during compound dosing by caliper method; type: functional, organism-based
Outline: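 Female C.B-17/ICR-scid mice were given s.c. HCC70 cells in 50% Matrigel/50% PBS in the left flank. They were randomized at a mean tumor size of 0.2 cm³, n = 5 per group. Lapatinib (distilled water) was given at 100 mg/kg po, 5 d/wk for 3 wk. MK-2206 (30% Captisol) was given at 120 mg/kg po, 3×/wk, 2 h after lapatinib. Calipers twice weekly; volume = […] × 0.5.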

SK-BR-3 = test: Synergistic antiproliferative activity against human SK-BR-3 cells assessed as combination index at ED50 measured after 96 hrs in presence of lapatinib by celltiter-glo assay; type: functional
MDA-MB-468 [14] = test: Synergistic antiproliferative activity against lapatinib pretreated human MDA-MB-468 cells assessed as combination index at ED75 measured after 72 hrs by celltiter-glo assay; type: functional
HCC70 [15] = test: Synergistic antiproliferative activity against human HCC70 cells assessed as combination index at ED75 treated 24 hrs prior to lapatinib and measured after 72 hrs by celltiter-glo assay; type: functional; conditions: time 96 hrs
SK-OV-3 [16] = test: Synergistic antiproliferative activity against human SK-OV-3 cells assessed as combination index at ED50 measured after 96 hrs in presence of lapatinib by celltiter-glo assay; type: functional
NCI-H441 [17] = test: Induction of apoptosis in human NCI-H441 cells assessed as fold induction of capsase-3/7 activity measured after 24 to 48 hrs in presence of carboplatin by caspase-glo 3/7 assay; type: functional; conditions: time 24-48 hrs
NCI-H460 [18] = test: Antiproliferative activity against human NCI-H460 cells assessed as reduction in cell proliferation measured after 72 hrs by celltiter-glo assay; type: functional, cell-based; conditions: NCI-H460, 72 h
BT-20 [19] = test: Synergistic antiproliferative activity against human BT-20 cells assessed as combination index at ED75 measured after 72 hrs in presence of docetaxel by celltiter-glo assay; type: functional; outline: as §1

Chain of RAC-alpha serine/threonine-protein kinase (Homo sapiens) (P31749 whole entry): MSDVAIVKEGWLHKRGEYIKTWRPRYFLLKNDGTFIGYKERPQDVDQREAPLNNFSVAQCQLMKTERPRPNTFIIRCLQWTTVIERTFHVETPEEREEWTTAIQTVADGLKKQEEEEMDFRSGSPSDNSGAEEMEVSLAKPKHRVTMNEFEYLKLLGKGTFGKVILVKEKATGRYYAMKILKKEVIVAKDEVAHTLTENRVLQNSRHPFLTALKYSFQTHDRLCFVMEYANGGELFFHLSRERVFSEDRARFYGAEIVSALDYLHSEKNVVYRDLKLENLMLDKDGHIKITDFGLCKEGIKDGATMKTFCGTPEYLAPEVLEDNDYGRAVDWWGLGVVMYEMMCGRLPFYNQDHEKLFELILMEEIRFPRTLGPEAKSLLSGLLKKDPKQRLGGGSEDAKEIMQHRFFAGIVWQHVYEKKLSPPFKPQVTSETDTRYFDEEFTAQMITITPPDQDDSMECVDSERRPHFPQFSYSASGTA

SMILES: Cl.NC1(c2ccc(-c3nc4ccn5c(=O)[nH]nc5c4cc3-c3ccccc3)cc2)CCC1
- CI90 (NCI-H23 [1]): 0.68
- inhibition [2]: Active
- inhibition [3]: Active
- CI90 (NCI-H358): 0.08
- CI90 (NCI-H460 [4]): 0.37
- CI90 (HCC1954): 0.18
- CI75 (NCI-N87): 0.18
- CI50 (NCI-H292 [5]): 0.44
- CI50 (BT-20 [6]): 1
- CI (NCI-H441 [7]): 0.46
- IC50 (SK-OV-3 [8]): 5.1 µM
- Activity (NCI-H292 [9]): Active
- CI50 (MDA-MB-468 [10]): 0.18
- IC50 (NCI-H23 [11]): 14.1 µM
- Activity [12]: Non-Toxic
- CI50 (BT-474): 0.8
- Activity (HCC70 [13]): Active
- CI50 (SK-BR-3): 0.18
- CI75 (MDA-MB-468 [14]): 0.18
- CI75 (HCC70 [15]): 0.18
- CI50 (SK-OV-3 [16]): 0.18
- fold change (FC) (NCI-H441 [17]): 2.3
- IC50 (NCI-H460 [18]): 3.4 µM
- CI75 (BT-20 [19]): 0.7
